Screens (PubChem)
The list is not random: actives were taken first. Their share in the collection is about 1.3%.
PP5 primary: PP5 (human) phosphatase inhibition. P53041. AID 1987. 0.18% of 320,000 active. inhibition, % at 6.7 µM. purified PP5c, OMFP substrate fluorescence;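 active means inhibition above the campaign's mean inhibition across all tested compounds plus 3 SD, cut at about 9.5% in these data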;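 further: 0% = DMSO only and 100% = 100 µM cantharidin control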
NR2E3 ag-1: activates human photoreceptor nuclear receptor NR2E3; inhibition of corepressor binding, % at 4.78 µM; 0.12% of 320,000 active; AID 2300; GST-NR2E3/biotin-RetCOR TR-FRET, 1536-well;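 active means percent inhibition above the cutoff of mean plus 3 SD of all tested compounds, set per screening campaign, cut at about 20% in these data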;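 further: 0% = DMSO wells and 100% = biotin wells as full block of FRET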
Target sequence (Q9Y5X4 whole entry, looked up): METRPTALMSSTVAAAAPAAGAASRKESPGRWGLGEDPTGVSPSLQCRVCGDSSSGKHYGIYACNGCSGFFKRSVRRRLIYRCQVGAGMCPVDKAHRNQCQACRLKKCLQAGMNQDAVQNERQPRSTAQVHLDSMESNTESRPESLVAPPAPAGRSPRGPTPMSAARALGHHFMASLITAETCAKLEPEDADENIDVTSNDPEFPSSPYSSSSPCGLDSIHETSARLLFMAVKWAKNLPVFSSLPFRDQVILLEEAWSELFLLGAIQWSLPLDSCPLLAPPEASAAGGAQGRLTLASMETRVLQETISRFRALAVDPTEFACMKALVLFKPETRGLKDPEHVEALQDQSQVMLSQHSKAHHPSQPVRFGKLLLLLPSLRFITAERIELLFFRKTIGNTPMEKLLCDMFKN
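Material: NR2E3–RetCOR corepressor complex / Amount: 1.35 nM GST-NR2E3 / Medium: Tris pH 7.5 / Compound: single nominal compound dose of 4.8 µM / Incubation: 5 h at 4 °C / Technique: TR-FRET, Eu(K)-anti-GST donor, streptavidin-D2 acceptor, ex 340, em 617/671 nm / Read-out basis: percent loss of FRET ratio relative to control wells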
NR2E3 ag-2: activates human NR2E3 receptor; Q9Y5X4; CHO-S Gal4-NCOR/VP16-NR2E3 two-hybrid, luciferase; inhibition of corepressor binding, % at 3.98 µM; 0.35% of 360,000 active; AID 602229;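 active means inhibition above the mean of all tested compounds plus 3 SD, cut at about 70% in these data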;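 further: 0% = DMSO with NR2E3 transfected cells and 100% = cells lacking NR2E3 construct; higher means lower luciferase signal from less NR2E3 corepressor binding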
PP1 counter: blocks human PP1-alpha phosphatase, a PP5 counter-screen; purified PP1alpha, OMFP fluorescence; inhibition, % at 6.7 µM; 0.9% of 320,000 active;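 active means inhibition above the mean inhibition of all tested compounds plus 3 SD, computed separately for each screening campaign, cut at about 15% in these data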
NR2E3 ag confirm: NR2E3 agonism confirmed in two-hybrid assay. AID 624378. shares compounds with NR2E3 ag-2. 51% of 2,300 active. CHO-S mammalian two-hybrid NR2E3-NCOR, luciferase luminescence. inhibition, % at 3.98 µM;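 active means average inhibition above a cutoff equal to the mean inhibition of all tested compounds plus one SD, cut at about 70% in these data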;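 further: 0% = DMSO in NR2E3 cells and 100% = DMSO in cells lacking NR2E3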
VP16 counter: counter-screen for NR2E3 agonists: GAL4-VP16 reporter inhibitors. shares compounds with NR2E3 ag-2. CHO-S GAL4-VP16 luciferase reporter, luminescence. inhibition, % at 3.98 µM. 29% of 2,300 active;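 active means mean inhibition above a cutoff equal to the average over all tested compounds plus one standard deviation, cut at about 70% in these data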;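 further: luciferase from a UAS reporter driven by GAL4-VP16 transactivation; 0% = DMSO with VP16-transfected cells and 100% = DMSO with cells lacking VP16; higher means less reporter light so more repression of VP16 activity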
Starred values were filed as active, the others as inactive; . = no result given.

SMILES | PP5 primary | NR2E3 ag-1 | NR2E3 ag-2 | PP1 counter | NR2E3 ag confirm | VP16 counter
O=C(NC1CCCCCCC1)c1cc(COc2ccc3ncccc3c2)on1 | . | . | 80* | . | 95* | 88*
COc1ccccc1S(=O)(=O)N(C)C[C@@H]1OCc2cnnn2CCCC(=O)N([C@@H](C)CO)C[C@H]1C | . | . | -16 | . | . | .
Cc1cc(/C=C2/SC(=S)N(c3cccc(Cl)c3)C2=O)c(C)n1-c1cccnc1 | 1 | 1 | 63 | 7 | 53 | 66
C=CCN(Cc1cn(C)nc1-c1cccc(Cl)c1)C1CCS(=O)(=O)C1 (centres undefined) | -2 | 7 | 10 | 0 | . | .
N#CC(=C(O)CN1CCN(c2ccccc2F)CC1)c1nc(-c2ccccc2)cs1 | . | . | 57 | . | 37 | 43
CC(C)(C)C(=O)Nc1cc2nn(-c3ccccc3)nc2cc1Cl | . | . | 92* | . | 75* | 55
COc1cc2c(oc(=O)c3cc(C)cc(OC)c32)c2c(C3OC(C)C(O)C(C)(O)C3O)ccc(O)c12 (centres undefined) | . | . | 54 | . | 71* | 56
Cn1cc([N+](=O)[O-])c(C(=O)Nc2nc(-c3ccc(Cl)cc3)cs2)n1 | 5 | 2 | 71* | 0 | 47 | 0
COc1ccc(C)cc1NS(=O)(=O)c1ccc(-c2cnc(C3CC3)o2)cc1 | 3 | -1 | 103* | 2 | 57 | 59
CCN(CC)c1nc(-c2ccccn2)nc(-c2ccccc2)c1C#N | 4 | 5 | 83* | 5 | 47 | 39
COc1ccc(/C=N/N=C2\CC3CCC2(C)C3(C)C)cc1O (centres undefined) | 1 | -2 | 74* | -5 | -3 | 2
COc1ccc(N2C(=NC(=O)C(C)Oc3ccccc3)SC3CS(=O)(=O)CC32)cc1 (centres undefined) | 1 | 3 | -25 | -1 | . | .
C#Cc1cccc(Nc2nc(NCc3ccccc3)nc3ccsc23)c1 | . | . | 61 | . | 84* | 44
Cc1ccc(C(=O)Nc2cccc(C(=O)NCc3ccco3)c2)cc1 | 4 | 0 | 56 | 2 | 19 | -4
CN1c2ccccc2C(O)=C(C(=S)Nc2ccc(F)c(Cl)c2)S1(=O)=O | 5 | -3 | 49 | 1 | 88* | 59
O=C(c1ccc(N2C(=O)C3C4c5ccccc5C(c5ccccc54)C3C2=O)cc1)N1CCOCC1 (centres undefined) | -1 | 0 | -8 | -3 | . | .
COc1ccc(NC(=O)c2ccc(CNc3c(NC4CCCCC4)c(=O)c3=O)cc2)cc1OC | 2 | 1 | 2 | 12 | . | .
CCCCCCC[C@@H](C/C=C/CCC(=O)N(C)C/C(=C/Cl)C/C(=C\C(=O)N1C[C@H](O)CC1=O)OC)OC | . | . | 62 | . | 62 | 53
CCc1cccc(NC(=O)CCCN2C(=O)NC(C)(C)C2=O)c1 | 0 | 4 | 0 | -4 | . | .
Cc1sc2c(c1C)C(O)=C(C(=O)Nc1ccccc1)S(=O)(=O)N2C | 0 | 3 | -16 | -1 | . | .
Cc1cc(N2CCN(C/C=C/c3ccccc3)CC2)n2ncnc2n1 | 0 | 3 | 49 | -2 | 34 | 51
CCCSc1ccc([C@@H]2[C@H]3C(=O)N(CC)C(=O)[C@H]3[C@]3(C(=O)OC)CCCCN23)cc1 | 4 | 0 | -16 | 0 | . | .
Cc1ccc(C(=O)NC(Cc2cccc(C(F)(F)F)c2)C(=O)O)cc1 (centres undefined) | . | . | 22 | . | . | .
Cc1ccc(-n2nnnc2SCn2nnc3ccccc3c2=O)c(C)c1 | 2 | 0 | 92* | 0 | 89* | 72*
O=C(O)c1cccc(Cn2c(Cl)c(/C=N/Nc3ccccc3)sc2=O)c1 | 2 | -5 | 70 | 5 | 68 | 15
SMILES | PP5 primary | NR2E3 ag-1 | NR2E3 ag-2 | PP1 counter | NR2E3 ag confirm | VP16 counter
Cc1cc(C)c(S(=O)(=O)NCC2CCC(C(=O)NCCCN3CCC(C)CC3)CC2)c(C)c1 (centres undefined) | 2 | 5 | -5 | -5 | . | .
COc1ccc(S(=O)(=O)Nc2ccc(N3CCOCC3)cc2)cc1 | 0 | -1 | 12 | -2 | . | .
CCNC(=O)C1CCCN(C(=O)c2cnc3ccccc3n2)CC1 (centres undefined) | . | . | -17 | . | . | .
Cc1cccnc1CN1CCN(C(=O)c2cc(COc3ccc4ncccc4c3)on2)CC1 | -1 | -6 | 78* | 3 | 99* | 88*
Cc1cccc(N2CCN(C(=O)C3CCC(CNS(=O)(=O)c4cccs4)CC3)CC2)c1C (centres undefined) | 4 | 6 | 49 | 7 | 36 | 51
COc1cccc(CN(C)C(=O)c2cccc(S(=O)(=O)N3CCN(c4ccccc4)CC3)c2)c1OC | . | . | 55 | . | 81* | 58
COc1ccc(OC)c(/C=N/NC(=O)c2cc3c(OC)cccc3[nH]2)c1 | 7 | 1 | 17 | -4 | . | .
Cc1csc2ncnc(N3CCN(S(=O)(=O)c4cccc(C(F)(F)F)c4)CC3)c12 | 3 | 1 | 94* | 7 | 97* | 90*
O=c1[nH][nH]c(-c2ccccc2)c1C=Nc1ccc(OC(F)(F)F)cc1 | 0 | -1 | 67 | 0 | 34 | 0
NS(=O)(=O)c1ccc(N2CCN(C(=O)c3ccco3)CC2)nc1 | . | . | -2 | . | . | .
CSC(=Nc1ccccc1)C(C#N)c1nc2ccccc2[nH]1 (centres undefined) | 1 | 3 | -1 | -2 | . | .
CCOC(=O)c1cc(OC(C)=O)c2ccc(OC)c(OC)c2c1 | . | . | -42 | . | . | .
Cc1csc(NC(=O)CSCC(=O)O)c1-c1nc2ccccc2s1 | 2 | 3 | 50 | -1 | 68 | 30
COc1ccc(-c2nsc3c(N4CCCCC4)ncnc23)cc1 | 0 | -6 | 57 | 1 | 17 | -13
Cc1nn(C)c(C)c1/C=C/C(=O)c1ccc(Cl)cc1Cl | 4 | 3 | 76* | -3 | 100* | 85*
CC(=O)N1CCN(c2nc(-c3ccco3)c3c(c2C#N)CC(C)(C)SC3)CC1 | 2 | 5 | -16 | 2 | . | .
O=C(NCCC1=CCCCC1)c1ccc(Cl)c(S(=O)(=O)N2CCCCC2)c1 | 3 | -1 | 51 | 2 | 21 | -3
CCc1sc(C(=O)Nc2nc(-c3ccccn3)cs2)cc1C | . | . | 41 | . | . | .
c1cc2c(cc1-c1cnc3n1CCC3)OCCO2 | 3 | 2 | 56 | 2 | 66 | 3
O=C(Nc1cc(S(=O)(=O)N2CCOCC2)ccc1N1CCCC1)c1ccc2c(c1)S(=O)(=O)c1ccccc1C2=O | -1 | 5 | -10 | 14 | . | .
COc1cc2[nH]c(C(=O)Nc3ccc4c(c3)OCCO4)cc2c(OC)c1OC | 0 | 0 | -10 | 0 | . | .
c1ccc(CNc2nc(NCc3cccs3)nc3ccsc23)cc1 | . | . | 26 | . | . | .
COc1cccc(OCCn2cc(C(C)=O)c3ccccc32)c1 | 4 | 5 | 65 | -4 | 80* | 64
CC1Cc2cc(S(=O)(=O)NCCc3ccccc3)ccc2N1C(=O)C1CC1 (centres undefined) | 3 | -1 | 50 | 4 | 71* | 57
O=C(NC(=S)Nc1cccc(S(=O)(=O)NC2=NCCC2)c1)c1cc(-c2ccco2)nc2ccccc12 | 2 | -1 | -2 | 9 | . | .
CC(=O)c1sc(N/N=C\c2c(O)ccc3ccccc23)nc1C | 3 | 6 | -34 | 4 | . | .
